Source: ChEMBL document CHEMBL3351270, “Curcumolide, a unique sesquiterpenoid with anti-inflammatory properties from Curcuma wenyujin” (Bioorg Med Chem Lett, 2015)
Each block holds one molecule with its values, some of them ahead of it. Activity calls are given as the source filed them. No cut-off for these calls is given here.

What was measured:
[1] = system: RAW264.7; assay: Antiinflammatory activity in mouse RAW264.7 cells assessed as inhibition of LPS-induced increase in TNF-alpha level at 10 uM incubated for 2 hrs prior to LPS challenge measured after 22 hrs by ELISA relative to control; assay type: functional
Summary of the method: (§1)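 RAW 264.7 macrophages pretreated 2 h with compound (0–20 µM) or 10 µM hydrocortisone as positive control, then exposed to LPS for a further 22 h. TNF-α, IL-1β and IL-6 in culture medium determined by ELISA. Means ± SEM from four independent experiments.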

[2] = system: RAW264.7; assay: Antiinflammatory activity in mouse RAW264.7 cells assessed as inhibition of LPS-induced increase in IL-6 level at 10 uM incubated for 2 hrs prior to LPS challenge measured after 22 hrs by ELISA relative to control; assay type: functional; summary of the method: as §1
[3] = system: RAW264.7; assay: Antiinflammatory activity in mouse RAW264.7 cells assessed as inhibition of LPS-induced increase in IL-1beta level at 10 uM incubated for 2 hrs prior to LPS challenge measured after 22 hrs by ELISA relative to control; assay type: functional; summary of the method: as §1
[4] = system: RAW264.7; assay: Antiinflammatory activity in mouse RAW264.7 cells assessed as inhibition of LPS-induced nitric oxide production at 10 uM incubated for 2 hrs prior to LPS challenge measured after 22 hrs relative to vehicle-treated control; assay type: functional
Summary of the method: (§2)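 Cells treated 2 h with compound (0–20 µM) or 10 µM hydrocortisone, followed by LPS for a further 22 h. NO production estimated as nitrite in culture medium by Griess reaction. Inhibition expressed as blocked ratio. Means ± SEM, four independent experiments.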

[5] = system: RAW264.7; assay: Cytotoxicity against mouse RAW264.7 cells assessed as cell viability at 0.01 to 100 uM after 24 hrs by MTT assay; assay type: cell-based; details: raw264.7, 24 h
Summary of the method: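 Viability of RAW 264.7 cells measured by MTT after 24 h exposure to compound at 0.01–100 µM.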

[6] = system: RAW264.7; assay: Antiinflammatory activity in mouse RAW264.7 cells assessed as inhibition of LPS-induced increase in TNF-alpha level incubated for 2 hrs prior to LPS challenge measured after 22 hrs by ELISA; assay type: functional, cell-based; summary of the method: as §1
[7] = system: RAW264.7; assay: Antiinflammatory activity in mouse RAW264.7 cells assessed as inhibition of LPS-induced increase in IL-6 level incubated for 2 hrs prior to LPS challenge measured after 22 hrs by ELISA; assay type: functional, cell-based; summary of the method: as §1
[8] = system: RAW264.7; assay: Antiinflammatory activity in mouse RAW264.7 cells assessed as inhibition of LPS-induced increase in IL-1beta level incubated for 2 hrs prior to LPS challenge measured after 22 hrs by ELISA; assay type: functional, cell-based; summary of the method: as §1
[9] = system: RAW264.7; assay: Antiinflammatory activity in mouse RAW264.7 cells assessed as inhibition of LPS-induced increase in TNF-alpha level at 20 uM incubated for 2 hrs prior to LPS challenge measured after 22 hrs by ELISA relative to control; assay type: functional; summary of the method: as §1
[10] = system: RAW264.7; assay: Antiinflammatory activity in mouse RAW264.7 cells assessed as inhibition of LPS-induced increase in IL-6 level at 20 uM incubated for 2 hrs prior to LPS challenge measured after 22 hrs by ELISA relative to control; assay type: functional; summary of the method: as §1
[11] = system: RAW264.7; assay: Antiinflammatory activity in mouse RAW264.7 cells assessed as inhibition of LPS-induced increase in IL-1beta level at 20 uM incubated for 2 hrs prior to LPS challenge measured after 22 hrs by ELISA relative to control; assay type: functional; summary of the method: as §1
[12] = system: RAW264.7; assay: Antiinflammatory activity in mouse RAW264.7 cells assessed as inhibition of LPS-induced nitric oxide production incubated for 2 hrs prior to LPS challenge measured after 22 hrs relative to vehicle-treated control; assay type: functional, cell-based; summary of the method: as §2
[13] = system: RAW264.7; assay: Antiinflammatory activity in mouse RAW264.7 cells assessed as inhibition of LPS-induced nitric oxide production at 2 uM incubated for 2 hrs prior to LPS challenge measured after 22 hrs relative to vehicle-treated control; assay type: functional; summary of the method: as §2
[14] = system: RAW264.7; assay: Antiinflammatory activity in mouse RAW264.7 cells assessed as inhibition of LPS-induced nitric oxide production at 20 uM incubated for 2 hrs prior to LPS challenge measured after 22 hrs relative to vehicle-treated control; assay type: functional; summary of the method: as §2
[15] = system: RAW264.7; assay: Antiinflammatory activity in mouse RAW264.7 cells assessed as inhibition of LPS-induced ROS generation incubated for 2 hrs prior to LPS challenge measured after 22 hrs by spectrophotometry relative to vehicle-treated control; assay type: functional, cell-based
Summary of the method: (§3)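 Compound (0–20 µM) applied to RAW 264.7 cells for 2 h, then LPS added for a further 22 h. Cells harvested, loaded with 10 µM DCFH-DA for 20 min, washed twice with cold PBS. Intracellular ROS read as arbitrary fluorescence units. Means ± SEM, four independent experiments.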

[16] = system: RAW264.7; assay: Antiinflammatory activity in mouse RAW264.7 cells assessed as inhibition of LPS-induced ROS generation at 10 uM incubated for 2 hrs prior to LPS challenge measured after 22 hrs by spectrophotometry relative to vehicle-treated control; assay type: functional; summary of the method: as §3
[17] = system: RAW264.7; assay: Antiinflammatory activity in mouse RAW264.7 cells assessed as inhibition of LPS-induced ROS generation at 20 uM incubated for 2 hrs prior to LPS challenge measured after 22 hrs by spectrophotometry relative to vehicle-treated control; assay type: functional; summary of the method: as §3
[18] = molecular target: Transcription factor p65 (Mus musculus) (UniProt Q04207); assay: Antiinflammatory activity in mouse RAW264.7 cells assessed as inhibition of LPS-induced NF-kappaB p65 subunit nuclear translocation at 20 uM incubated for 1 hr prior to LPS challenge measured after 30 mins by immunofluorescence assay relative to vehicle-treated control; assay type: cell-based
Chain of Transcription factor p65 (Mus musculus) (Q04207 whole entry): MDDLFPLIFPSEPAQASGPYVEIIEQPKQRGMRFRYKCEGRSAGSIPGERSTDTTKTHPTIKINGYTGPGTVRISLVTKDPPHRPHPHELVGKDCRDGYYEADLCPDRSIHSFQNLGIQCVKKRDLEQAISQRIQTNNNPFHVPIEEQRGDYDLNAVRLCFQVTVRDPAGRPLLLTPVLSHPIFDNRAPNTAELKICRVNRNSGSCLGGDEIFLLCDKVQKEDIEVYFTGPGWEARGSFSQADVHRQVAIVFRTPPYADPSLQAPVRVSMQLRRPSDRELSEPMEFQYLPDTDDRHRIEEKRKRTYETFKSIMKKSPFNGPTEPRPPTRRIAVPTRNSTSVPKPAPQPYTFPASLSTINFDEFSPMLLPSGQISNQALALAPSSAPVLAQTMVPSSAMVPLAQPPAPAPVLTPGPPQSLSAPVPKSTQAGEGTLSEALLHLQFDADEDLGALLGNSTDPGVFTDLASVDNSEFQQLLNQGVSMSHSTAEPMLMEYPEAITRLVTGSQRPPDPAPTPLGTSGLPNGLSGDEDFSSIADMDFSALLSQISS
Summary of the method: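 Immunofluorescence: RAW 264.7 cells pretreated with 20 µM compound for 1 h, then LPS for 30 min. p65 subunit localization (cytoplasm vs nucleus) imaged by fluorescence microscopy.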

[19] = molecular target: Transcription factor p65 (Mus musculus) (UniProt Q04207); assay: Antiinflammatory activity in mouse RAW264.7 cells assessed as inhibition of LPS-induced DNA binding activity of NF-kappaB p65 incubated for 1 hr prior to LPS challenge measured after 30 mins by ELISA relative to vehicle-treated control; assay type: cell-based
Summary of the method: (§4)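 RAW264.7 cells preincubated with compound (0–20 µM) for 1 h, then stimulated with LPS for 30 min. NF-κB p65 DNA-binding activity quantified by ELISA-based TransAM p65 transcription factor kit. Means ± SEM of three independent experiments. LPS given at 0.5 µg/mL.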

[20] = molecular target: Transcription factor p65 (Mus musculus) (UniProt Q04207); assay: Antiinflammatory activity in mouse RAW264.7 cells assessed as inhibition of LPS-induced DNA binding activity of NF-kappaB p65 at 2 uM incubated for 1 hr prior to LPS challenge measured after 30 mins by ELISA relative to vehicle-treated control; assay type: cell-based; summary of the method: as §4
[21] = molecular target: Transcription factor p65 (Mus musculus) (UniProt Q04207); assay: Antiinflammatory activity in mouse RAW264.7 cells assessed as inhibition of LPS-induced DNA binding activity of NF-kappaB p65 at 10 uM incubated for 1 hr prior to LPS challenge measured after 30 mins by ELISA relative to vehicle-treated control; assay type: cell-based; summary of the method: as §4
[22] = molecular target: Transcription factor p65 (Mus musculus) (UniProt Q04207); assay: Antiinflammatory activity in mouse RAW264.7 cells assessed as inhibition of LPS-induced DNA binding activity of NF-kappaB p65 at 20 uM incubated for 1 hr prior to LPS challenge measured after 30 mins by ELISA relative to vehicle-treated control; assay type: cell-based; summary of the method: as §4

SMILES: C[C@]12CCC(=O)C=C1CC[C@@H]1[C@@H]2[C@@H](O)C[C@@]2(C)[C@H]1CC[C@]2(O)C(=O)CO
inhibition [1]: Active
inhibition [2]: Active
inhibition [3]: Active
inhibition [4]: Active

inhibition [18]: Active
inhibition [19]: Dose-dependent effect
inhibition [20]: 36.5%
inhibition [21]: 51.3%
inhibition [22]: 68%
SMILES: CC1=C[C@]2(C(C)(C)O)C[C@]3(OC2=O)[C@@H](C)CC[C@@H]13
Activity [5]: Non-toxic
inhibition [6]: Dose-dependent effect
inhibition [7]: Dose-dependent effect
inhibition [8]: Dose-dependent effect
inhibition at 10 µM [1]: 37.6%
inhibition at 10 µM [2]: 37.3%
inhibition at 10 µM [3]: 27.9%
inhibition at 20 µM [9]: 55.4%
inhibition at 20 µM [10]: 78.3%
inhibition at 20 µM [11]: 68%
inhibition [12]: Dose-dependent effect
inhibition at 2 µM [13]: 25.1%
inhibition at 10 µM [4]: 53.9%
inhibition at 20 µM [14]: 71%
inhibition [15]: Dose-dependent effect
inhibition at 10 µM [16]: 57.9%
inhibition at 20 µM [17]: 82.3%
